EBI2 antag – blocks human EBI2 receptor beta-arrestin signaling | inhibition, % at 5 µM | 0.81% of 360,000 active | EBI2 beta-arrestin recruitment, luminescence, 7a,25-OHC stimulated | AID 651636 | P32249; in the data active = inhibition above about 38%;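 also: enzyme fragment complementation signal reports receptor beta-arrestin coupling in cells; 0% = agonist plus DMSO wells and 100% = wells without agonist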
CXCR6 inh – CXCR6 (human) receptor inhibition; O00574; CHO-K1 PathHunter CXCR6 beta-arrestin, luminescence; inhibition, % at 20 µM; 0.36% of 360,000 active; AID 602244; in the data active = inhibition above about 34%, passing the limit was not always enough;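 also: antagonist mode with CXCL16 agonist at 10 nM final; 0% = 10 nM CXCL16 with DMSO and 100% = unstimulated wells without agonist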
Target sequence (O00574 whole entry, looked up): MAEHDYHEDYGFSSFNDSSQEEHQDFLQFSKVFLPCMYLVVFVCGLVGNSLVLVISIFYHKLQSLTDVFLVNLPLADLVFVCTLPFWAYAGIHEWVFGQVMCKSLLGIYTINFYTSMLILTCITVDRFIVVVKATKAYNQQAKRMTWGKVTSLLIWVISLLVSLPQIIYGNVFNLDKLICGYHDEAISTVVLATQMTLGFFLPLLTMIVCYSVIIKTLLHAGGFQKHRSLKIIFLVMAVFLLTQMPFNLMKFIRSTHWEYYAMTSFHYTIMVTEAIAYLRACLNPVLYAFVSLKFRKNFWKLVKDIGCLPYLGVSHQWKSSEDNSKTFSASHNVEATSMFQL
APJ ag – agonists of human APJ apelin receptor; P35414; CHO-K1 APJ PathHunter beta-arrestin, luminescence; 0% DMSO wells, 100% apelin; activation, % at 20 µM; 0.11% of 330,000 active;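 active = activation more than six SD over the plate average, tested at 20 µM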;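 also: 0% = DMSO alone and 100% = apelin-13 at 10 nM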
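assay system = CHO-K1 APJ beta-arrestin complementation cell line | input = cell density 1000 per well | dosing = compound 20 µM once, DMSO 1% | timing = compound 90 min 25 °C, reagent 1 h | measured by = luminescence from split beta-galactosidase complementation, Galacton Star/Emerald II substrate | read-out basis = APJ agonist activity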
CCR6 antag – CCR6 (human) receptor antagonism | AID 493098 | 0.49% of 340,000 active | CHO-K1 CCR6 PathHunter beta-arrestin, luminescence, CCL20-stimulated | inhibition, % at 20 µM | P51684;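 active = compounds whose inhibition of the agonist-driven luminescence signal at 20 µM reaches about 50%, limit read from the data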;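 also: cells stimulated with CCL20 at 14 nM final; plate controls were DMSO with CCL20 for no effect and DMSO without agonist for full effect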
APJ antag – APJ receptor antagonism | inhibition, % at 20 µM | CHO-K1 APJ beta-arrestin complementation, luminescence | 0.32% of 330,000 active | P35414;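 active = inhibition above about 40% at 20 µM, limit read from the data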;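 also: cells challenged with 10 nM apelin-13 agonist together with compound; plate controls were apelin-13 plus DMSO wells for no effect and DMSO wells lacking apelin-13 for full effect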
m5-HT2A agonist – agonists of mouse serotonin 5-HT2A receptor (HTR2A) | 0.66% of 360,000 active | AID 624169 | CHO-K1 mHTR2A beta-arrestin complementation, luminescence; percent of 30 µM serotonin response | activation, % at 7.6 µM;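 active = activation above a run cutoff, the mean activation of all tested compounds plus 3 SD, cut at about 14% in these data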;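 also: 0% = plate median of compound wells and 100% = 30 µM serotonin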
APJ antag confirm – APJ receptor antagonism confirmation; APJ beta-arrestin recruitment, luminescence, antagonist mode; shares compounds with APJ antag; AID 2766; inhibition, % at 20 µM; 66% of 950 active; in the data active = inhibition above about 50%
An asterisk follows results filed as active; / = not tested or not shown. Sampled rows, rich in hits. Any-hit rate of the full collection: about 2.2%.

SMILES	EBI2 antag	CXCR6 inh	APJ ag	CCR6 antag	APJ antag	m5-HT2A agonist	APJ antag confirm
COc1ccc(NC(=O)Cc2ccc(Cl)c(Cl)c2)cn1	3	-4	-1	-10	-1	6	/
Cc1cc(C)nc(NNS(=O)(=O)c2ccc(Cl)cc2)n1	7	26	-17	53*	75*	-4	113*
Cc1ccc2oc(/N=C(\N)NC(=O)C(C)(C)C)nc2c1	16	71*	-12	70*	54*	1	15
Cc1ccc(C(=O)COC(=O)CNC(=O)C(c2ccccc2)c2ccccc2)cc1[N+](=O)[O-]	10	23	-15	58*	64*	-3	67*
COc1cc(/C=C2/SC(=S)N(Cc3ccccc3)C2=O)ccc1O	24	36	-10	59*	47*	-1	103*
COc1cc(/C=C2\SC(=S)N(NC(=O)c3ccccc3OC)C2=O)ccc1O	25	50*	-11	66*	66*	-3	100*
COC(=O)[C@]12CCCCC=C1N(CCc1ccc(OC)c(OC)c1)C(=O)[C@H](CC(=O)NCc1cccc(C(F)(F)F)c1)C2	18	/	/	/	/	1	/
O=C(NNc1cc(Br)c(O)c(Br)c1)c1ccccc1	38	59*	-14	87*	96*	-7	137*
OCc1ccc(O)c2ncccc12	-4	-1	-1	10	-8	0	/
NC(=O)c1ccsc1NC(=O)COC(=O)/C=C/c1ccc([N+](=O)[O-])cc1	4	-22	-5	-2	-40	0	/
CCCCOCCCNC(=O)C[C@@H]1C[C@@]2(C(=O)OCC)CCCC=C2N(Cc2ccc3c(c2)OCO3)C1=O	-8	-4	/	/	/	7	/
O=C(C=Cc1cccs1)c1ccccc1	0	0	/	18	/	2	/
COCOCCn1cc(CN2CCS(=O)(=O)N(Cc3ccc(-c4ccccc4)cc3)C(C(C)C)C2=O)nn1 (centres undefined)	2	6	/	/	/	3	/
CC(=NNC(=S)N1CCN(c2ccccn2)CC1)c1nccs1	22	-12	/	-1	/	-10	/
CCOc1cc(/C=C2\SC(=S)N(C(C(=O)O)c3ccccc3)C2=O)ccc1O (centres undefined)	1	48*	-8	50*	49*	-12	92*
CN(CC(=O)Nc1cccc(F)c1)C(=O)CN1C(=O)NC2(CCCCC2)C1=O	-6	5	-2	7	-37	-3	/
C=CCn1c(-c2cccc3ccccc23)n[nH]c1=S	13	4	-2	-18	43*	-3	15
CCOc1cc(/C=C2/C(=O)ON=C2C)cc(Br)c1O	3	16	-6	57*	41*	-6	56*
CC(C)NC(=O)c1sc2nc(-c3cccs3)cc(-c3cccs3)c2c1N	/	/	-17	29	42*	/	31
Cc1ccc(C)c2nc3sc(C(=O)N4CCCc5ccccc54)c(N)c3cc12	75*	38	-17	47	59*	0	58*
COc1cc(NC(=O)CCN2CCN(c3ccccc3OC)CC2)cc(OC)c1	-2	12	/	/	/	-4	/
COc1ccc(S(=O)(=O)NCc2ccc(C(=O)NCCN(C)Cc3ccccc3)cc2)cc1	-2	-2	/	/	/	-14	/
Cc1cccc(N2CCN(C(=O)c3ccncc3)CC2)c1C	-8	1	-2	-9	-10	-2	/
COC(=O)C[C@H]1C=C[C@H](NC(=O)c2cccc(F)c2)[C@@H](CO)O1	-6	/	/	/	/	4	/
Cc1ccc(C(=O)COC(=O)CCN2C(=O)C3C4CCC(C4)C3C2=O)cc1[N+](=O)[O-] (centres undefined)	19	16	-23	25	50*	-4	44
SMILES	EBI2 antag	CXCR6 inh	APJ ag	CCR6 antag	APJ antag	m5-HT2A agonist	APJ antag confirm
O=C(C1=C(O)C(=O)N(CCN2CCOCC2)C1c1cccs1)c1cc2ccccc2o1 (centres undefined)	7	11	-7	23	56*	-4	28
COc1cc(/C=C2\C(=O)ON=C2c2ccccc2)cc(Br)c1O	-22	28	-7	58*	43*	1	95*
COc1ccc(C(=O)CNc2cccc(F)c2)cc1	0	35	-11	60*	45*	-4	95*
CSCC(=O)Nc1nc(-c2ccc3c(c2)OCCO3)cs1	-12	-8	-2	10	7	0	/
CCOc1cc(/C=C2\C(=O)ON=C2c2ccccc2)cc(Br)c1O	-15	29	-7	42	46*	3	74*
Cc1n[nH]c2c([N+](=O)[O-])c(=O)[nH]c(=O)n12	-7	-3	/	8	/	1	/
O=C(CCC(=O)c1cccs1)OCC(=O)c1ccc(Cl)s1	2	10	-2	14	41*	-3	-2
N#Cc1cnc2nc1NCCCCCCC2	-4	-1	/	/	/	-1	/
COc1cc(-c2coc3c(C(=O)NCc4ccc(C(F)(F)F)cc4)cccc23)ccc1O	16	1	/	/	/	-3	/
CC1(C(=O)NCc2ccccc2)CN(S(C)(=O)=O)CC(=O)N1CCc1c[nH]c2ccccc12 (centres undefined)	-7	/	/	/	/	-5	/
Cc1ccc(C(=O)COC(=O)CN2C(=O)C3CC=CCC3C2=O)cc1[N+](=O)[O-] (centres undefined)	-1	3	-22	28	45*	-4	79*
Cc1cc(C)n(-c2nc(SCCN(C)C)c3c4c(sc3n2)CCCC4)n1	-8	2	-11	19	49*	-5	38
Cc1cccc2c1N(CCCOc1ccccc1)C(=O)C2=O	11	0	-5	39	44*	0	76*
C=CCN1C(=O)/C(=C\C=C2\N(C)c3ccccc3C2(C)C)SC1=S	38	30	-7	71*	57*	7	82*
Oc1ccccc1N=Nc1nc(-c2ccccc2)c(-c2ccccc2)[nH]1	0	33	-12	70*	62*	-11	104*
CC1CCCCC1=NNC(=O)c1ccccc1 (centres undefined)	1	3	/	/	/	3	/
COC(=O)[C@@]12C[C@@H](CC(=O)NCc3cccc(C(F)(F)F)c3)C(=O)N(CCc3ccc(OC)c(OC)c3)C1=CCC(C)(C)C2	-8	/	/	/	/	3	/
COc1cc(/C=C2\SC(=S)N(NC(=O)c3ccc(O)c(OC)c3)C2=O)ccc1O	21	43*	-10	57*	61*	-5	99*

Assay outcomes (PubChem)
